Test results as given in ChEMBL document CHEMBL2062375, “Discovery of an orally efficacious inhibitor of anaplastic lymphoma kinase” (J Med Chem, 2012).

Tests used:
[1] = Plasma clearance in CD-1 mouse at 1 mg/kg, iv; assay type: ADME, organism-based; design: dose 1 mg/kg, route intravenous
Procedure, shortened: (§1)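 Mouse IV PK: lateral tail vein dosing, 100 μL in 3% DMSO/30% Solutol/67% PBS; trunk blood from three mice per time point over 6 h. Plasma precipitated with acetonitrile, drug quantified by LCMS/MS against internal standard; noncompartmental analysis.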

[2] = Volume of distribution in CD-1 mouse at 1 mg/kg, iv; assay type: ADME, organism-based; design: dose 1 mg/kg, route intravenous; conditions: in vivo; procedure, shortened: as §1
[3] = Plasma clearance in Sprague-Dawley rat at 1 mg/kg, iv; assay type: ADME, organism-based; design: dose 1 mg/kg, route intravenous
Procedure, shortened: (§2)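 IV PK: rats via lateral tail vein (1 mL/kg; 3% DMSO/30% Solutol/67% PBS), serial tail-vein blood over 6 h. Dogs and monkeys via saphenous vein (0.5 mL/kg in 40% HPβCD), femoral-vein blood over 24 h. Acetonitrile protein precipitation, LCMS/MS; noncompartmental parameters from individual animals, n = 3, mean ± SEM.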

[4] = AUC in Sprague-Dawley rat at 1 mg/kg, iv; assay type: ADME, organism-based; design: dose 1 mg/kg, route intravenous; conditions: plasma
Procedure, shortened: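 Rat PK. IV via the lateral tail vein, 1 mL/kg in 3% DMSO/30% Solutol/67% PBS, or oral gavage at 5 mL/kg in 40% HPβCD, after an overnight fast. Serial tail-vein blood was taken into heparin over 6 h. Plasma was acetonitrile-precipitated and analysed by LC-MS/MS. Parameters were noncompartmental, n = 3, mean ± SEM.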

[5] = Plasma clearance in Beagle dog at 1 mg/kg, iv; assay type: ADME, organism-based, Canis lupus familiaris; design: dose 1 mg/kg, route intravenous; procedure, shortened: as §2
[6] = Half life in cynomolgus monkey at 1 mg/kg, iv; assay type: ADME, organism-based, Macaca fascicularis; design: dose 1 mg/kg, route intravenous; conditions: in vivo
Procedure, shortened: (§3)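 Dog and monkey PK. IV 0.5 mL/kg in 40% HPβCD via the saphenous vein. Oral dosing was 1 mL/kg by gavage in dogs and 2 mL/kg by nasogastric tube in monkeys, after an overnight fast. Serial femoral-vein blood was taken into heparin over 24 h. Plasma was acetonitrile-precipitated and analysed by LC-MS/MS. Parameters were noncompartmental, n = 3, mean ± SEM.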

[7] = AUC in cynomolgus monkey at 1 mg/kg, iv; assay type: ADME, organism-based, Macaca fascicularis; design: dose 1 mg/kg, route intravenous; conditions: plasma; procedure, shortened: as §3
[8] = AUC in SCID mouse at 10 mg/kg, po; assay type: ADME, organism-based; design: dose 10 mg/kg, route oral; conditions: plasma
Procedure, shortened: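 Mouse PK. IV via the lateral tail vein in 3% DMSO/30% Solutol/67% PBS, or oral gavage in 100% PEG400, 100 μL dose volume, after an overnight fast. Trunk blood was taken from three mice per time point over 6 h. Plasma was acetonitrile-precipitated and analysed by LC-MS/MS. Parameters were derived noncompartmentally.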

[9] = Tmax in CD-1 mouse at 10 mg/kg, po; assay type: ADME, organism-based; design: dose 10 mg/kg, route oral; conditions: in vivo
Procedure, shortened: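 Mouse oral PK: overnight fast, gavage of 100 μL in 100% PEG400; trunk blood from three mice per time point over 6 h; plasma acetonitrile-precipitated and analysed by LCMS/MS, noncompartmental parameters.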

[10] = Tmax in Sprague-Dawley rat at 10 mg/kg, po; assay type: ADME, organism-based; design: dose 10 mg/kg, route oral; conditions: in vivo
Procedure, shortened: (§4)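 PK: overnight-fasted animals. Rat oral gavage 5 mL/kg in 40% HPβCD, serial tail-vein blood over 6 h. Dog oral gavage 1 mL/kg, monkey nasogastric 2 mL/kg, femoral-vein blood over 24 h. Plasma protein-precipitated with acetonitrile, LCMS/MS with internal standard; noncompartmental analysis, individual animals n = 3, mean ± SEM.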

[11] = Cmax in Beagle dog at 10 mg/kg, po; assay type: ADME, organism-based, Canis lupus familiaris; design: dose 10 mg/kg, route oral; conditions: in vivo; procedure, shortened: as §3
[12] = Tmax in Beagle dog at 10 mg/kg, po; assay type: ADME, organism-based, Canis lupus familiaris; design: dose 10 mg/kg, route oral; conditions: in vivo; procedure, shortened: as §4
[13] = Half life in Beagle dog at 10 mg/kg, po; assay type: ADME, organism-based, Canis lupus familiaris; design: dose 10 mg/kg, route oral; conditions: in vivo; procedure, shortened: as §3
[14] = AUC in Beagle dog at 10 mg/kg, po; assay type: ADME, organism-based, Canis lupus familiaris; design: dose 10 mg/kg, route oral; conditions: plasma; procedure, shortened: as §3
[15] = Half life in cynomolgus monkey at 10 mg/kg, po; assay type: ADME, organism-based, Macaca fascicularis; design: dose 10 mg/kg, route oral; conditions: in vivo; procedure, shortened: as §3
[16] = Cmax in rat at 55 mg/kg, po; assay type: ADME, organism-based; design: dose 55 mg/kg, route oral; conditions: in vivo
Procedure, shortened: (§5)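 Rat oral dose escalation at 10, 30, 55 and 100 mg/kg. Gavage at 5 mL/kg in 40% HPβCD after an overnight fast. Serial tail-vein blood was drawn into heparinized tubes. Plasma was protein-precipitated with acetonitrile and assayed by LC-MS/MS. Cmax and AUC0–12 were derived noncompartmentally; n = 2 at 10 mg/kg.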

[17] = Cmax in rat at 100 mg/kg, po; assay type: ADME, organism-based; design: dose 100 mg/kg, route oral; conditions: in vivo; procedure, shortened: as §5
[18] = AUC (0 to 12 hrs) in rat 30 mg/kg, po; assay type: ADME, organism-based; design: time < 12 hr, dose 30 mg/kg, route oral; conditions: plasma; procedure, shortened: as §5
[19] = tested on: KARPAS-299; test: Antitumor activity against human KARPAS299 cells expressing NPM-ALK xenografted in SCID mouse assessed as tumor regression administered as po bid for 12 days; assay type: functional, organism-based
Procedure, shortened: (§6)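 Female SCID/beige mice, 6–8 weeks old, implanted sc in the left flank with exponentially growing Karpas-299 cells. At about 600 mm³ tumours, mice were randomized (8–10/group) and given PEG400 vehicle or compound orally b.i.d., 100 μL, for 12 days. Tumour volume (0.5236LW(L+W)/2) and body weight were recorded every 2–3 days; Mann–Whitney test. Plasma and tumour levels were measured by LC-MS/MS 2 h after the final dose, mean ± SEM.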

[20] = Drug level in SCID/beige mouse tumor xenografted with human KARPAS299 cells expressing NPM-ALK at 30 mg/kg, po bid after 2 hrs post last dose by LC-MS/MS analysis; assay type: ADME, organism-based, Neoplasm, KARPAS-299; design: dose 30 mg/kg, route oral; conditions: read-out: Drug uptake; procedure, shortened: as §6
[21] = tested on: Rattus norvegicus; test: Ratio of AUC (0 to 12 h) at 10 mg/kg, po to AUC (0 to 12 h) at 100 mg/kg, po in rat; assay type: ADME, organism-based; conditions: in vivo
Procedure, shortened: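 Oral dose-escalation PK study in rats at 10, 30, 55 and 100 mg/kg. […] The ratio compares the 10 mg/kg value with the 100 mg/kg value.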

[22] = Drug level in SCID mouse tumor xenografted with human KARPAS299 cells expressing NPM-ALK at 30 mg/kg, po after 12 hrs by LC-MS/MS analysis; assay type: ADME, organism-based, Neoplasm, KARPAS-299; design: dose 30 mg/kg, route oral; conditions: read-out: Drug uptake
[23] = molecular target: Protein-tyrosine kinase 6 (Homo sapiens, UniProt Q13882); test: Inhibition of human BRK
[24] = molecular target: Receptor-type tyrosine-protein kinase FLT3 (Homo sapiens, UniProt P36888); test: Inhibition of human Flt3
Procedure, shortened: (§7)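 Millipore KinaseProfiler activity assays on a 259-kinase panel; kinases inhibited by ≥90% at 1 μM then taken to full IC50 determination.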

[25] = molecular target: Mitogen-activated protein kinase kinase kinase kinase 2 (Homo sapiens, UniProt Q12851); test: Inhibition of human GCK; procedure, shortened: as §7
[26] = molecular target: Ribosomal protein S6 kinase alpha-3 (Homo sapiens, UniProt P51812); test: Inhibition of human Rsk2; procedure, shortened: as §7
[27] = molecular target: Ribosomal protein S6 kinase alpha-1 (Homo sapiens, UniProt Q15418); conditions: 1 uM
[28] = molecular target: Ribosomal protein S6 kinase alpha-2 (Homo sapiens, UniProt Q15349); conditions: 1 uM
[29] = molecular target: Focal adhesion kinase 1 (Homo sapiens, UniProt Q05397); conditions: 1 uM
[30] = molecular target: Tyrosine-protein kinase Fes/Fps (Homo sapiens, UniProt P07332); conditions: 1 uM
[31] = molecular target: Vascular endothelial growth factor receptor 3 (Homo sapiens, UniProt P35916); conditions: 1 uM
[32] = molecular target: Mitogen-activated protein kinase 8 (Homo sapiens, UniProt P45983); conditions: 1 uM
Chain of Mitogen-activated protein kinase 8 (P45983 whole entry): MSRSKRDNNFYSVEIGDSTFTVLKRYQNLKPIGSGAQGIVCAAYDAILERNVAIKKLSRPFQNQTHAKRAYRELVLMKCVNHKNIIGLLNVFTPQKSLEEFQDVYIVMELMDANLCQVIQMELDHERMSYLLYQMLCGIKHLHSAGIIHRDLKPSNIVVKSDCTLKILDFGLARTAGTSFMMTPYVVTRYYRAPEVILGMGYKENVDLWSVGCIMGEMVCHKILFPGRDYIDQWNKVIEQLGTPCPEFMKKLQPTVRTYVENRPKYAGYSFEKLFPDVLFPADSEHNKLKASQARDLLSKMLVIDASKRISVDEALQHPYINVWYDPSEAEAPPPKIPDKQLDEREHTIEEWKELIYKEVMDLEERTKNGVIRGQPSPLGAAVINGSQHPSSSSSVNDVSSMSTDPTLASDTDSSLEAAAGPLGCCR

Chain of Receptor-type tyrosine-protein kinase FLT3 (P36888 whole entry): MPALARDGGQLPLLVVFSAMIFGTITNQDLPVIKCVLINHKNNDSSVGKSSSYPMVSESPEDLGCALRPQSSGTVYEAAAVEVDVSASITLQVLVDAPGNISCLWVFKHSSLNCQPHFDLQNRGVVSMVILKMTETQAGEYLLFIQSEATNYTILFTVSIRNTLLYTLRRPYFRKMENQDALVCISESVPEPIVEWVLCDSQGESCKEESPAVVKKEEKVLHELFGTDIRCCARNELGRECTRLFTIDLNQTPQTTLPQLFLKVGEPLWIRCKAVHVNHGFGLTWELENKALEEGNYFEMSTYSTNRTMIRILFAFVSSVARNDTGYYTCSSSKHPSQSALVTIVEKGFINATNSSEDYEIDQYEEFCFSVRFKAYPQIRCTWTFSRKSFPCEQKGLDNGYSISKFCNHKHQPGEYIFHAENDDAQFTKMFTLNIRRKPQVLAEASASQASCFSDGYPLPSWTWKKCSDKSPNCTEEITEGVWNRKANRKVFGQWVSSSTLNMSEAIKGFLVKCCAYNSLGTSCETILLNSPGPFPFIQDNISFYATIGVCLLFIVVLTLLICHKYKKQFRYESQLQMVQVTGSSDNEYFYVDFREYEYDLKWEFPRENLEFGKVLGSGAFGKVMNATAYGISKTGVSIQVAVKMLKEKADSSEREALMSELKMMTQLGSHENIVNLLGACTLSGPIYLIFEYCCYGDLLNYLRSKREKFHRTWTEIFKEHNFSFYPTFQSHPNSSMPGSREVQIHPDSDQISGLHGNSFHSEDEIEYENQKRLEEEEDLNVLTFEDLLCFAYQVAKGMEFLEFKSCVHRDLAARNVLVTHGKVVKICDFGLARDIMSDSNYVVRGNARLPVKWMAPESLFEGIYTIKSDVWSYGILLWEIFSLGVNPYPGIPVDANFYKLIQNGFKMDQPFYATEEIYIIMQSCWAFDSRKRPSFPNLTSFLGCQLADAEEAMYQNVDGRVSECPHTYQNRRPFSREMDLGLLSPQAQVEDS
Chain of Ribosomal protein S6 kinase alpha-3 (P51812 whole entry): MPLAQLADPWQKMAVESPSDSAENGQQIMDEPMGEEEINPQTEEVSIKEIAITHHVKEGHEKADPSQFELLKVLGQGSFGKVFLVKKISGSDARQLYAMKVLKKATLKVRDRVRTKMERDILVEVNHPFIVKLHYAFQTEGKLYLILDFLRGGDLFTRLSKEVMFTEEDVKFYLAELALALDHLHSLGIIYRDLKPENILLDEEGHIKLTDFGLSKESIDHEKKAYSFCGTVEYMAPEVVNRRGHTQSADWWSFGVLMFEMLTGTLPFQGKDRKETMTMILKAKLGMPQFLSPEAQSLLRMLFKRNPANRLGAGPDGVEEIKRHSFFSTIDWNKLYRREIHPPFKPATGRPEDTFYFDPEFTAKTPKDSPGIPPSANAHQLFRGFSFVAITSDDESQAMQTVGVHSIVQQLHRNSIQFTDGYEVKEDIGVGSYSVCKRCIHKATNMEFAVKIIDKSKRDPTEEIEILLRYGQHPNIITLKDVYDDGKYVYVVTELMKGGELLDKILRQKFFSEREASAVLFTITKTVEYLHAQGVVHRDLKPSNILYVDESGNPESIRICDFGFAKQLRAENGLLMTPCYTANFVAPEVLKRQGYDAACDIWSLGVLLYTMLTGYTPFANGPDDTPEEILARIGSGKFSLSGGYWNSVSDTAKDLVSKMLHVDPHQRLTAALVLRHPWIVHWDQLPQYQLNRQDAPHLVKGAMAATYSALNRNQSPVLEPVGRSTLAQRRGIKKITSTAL
Chain of Focal adhesion kinase 1 (Q05397 2-1052 limits assumed): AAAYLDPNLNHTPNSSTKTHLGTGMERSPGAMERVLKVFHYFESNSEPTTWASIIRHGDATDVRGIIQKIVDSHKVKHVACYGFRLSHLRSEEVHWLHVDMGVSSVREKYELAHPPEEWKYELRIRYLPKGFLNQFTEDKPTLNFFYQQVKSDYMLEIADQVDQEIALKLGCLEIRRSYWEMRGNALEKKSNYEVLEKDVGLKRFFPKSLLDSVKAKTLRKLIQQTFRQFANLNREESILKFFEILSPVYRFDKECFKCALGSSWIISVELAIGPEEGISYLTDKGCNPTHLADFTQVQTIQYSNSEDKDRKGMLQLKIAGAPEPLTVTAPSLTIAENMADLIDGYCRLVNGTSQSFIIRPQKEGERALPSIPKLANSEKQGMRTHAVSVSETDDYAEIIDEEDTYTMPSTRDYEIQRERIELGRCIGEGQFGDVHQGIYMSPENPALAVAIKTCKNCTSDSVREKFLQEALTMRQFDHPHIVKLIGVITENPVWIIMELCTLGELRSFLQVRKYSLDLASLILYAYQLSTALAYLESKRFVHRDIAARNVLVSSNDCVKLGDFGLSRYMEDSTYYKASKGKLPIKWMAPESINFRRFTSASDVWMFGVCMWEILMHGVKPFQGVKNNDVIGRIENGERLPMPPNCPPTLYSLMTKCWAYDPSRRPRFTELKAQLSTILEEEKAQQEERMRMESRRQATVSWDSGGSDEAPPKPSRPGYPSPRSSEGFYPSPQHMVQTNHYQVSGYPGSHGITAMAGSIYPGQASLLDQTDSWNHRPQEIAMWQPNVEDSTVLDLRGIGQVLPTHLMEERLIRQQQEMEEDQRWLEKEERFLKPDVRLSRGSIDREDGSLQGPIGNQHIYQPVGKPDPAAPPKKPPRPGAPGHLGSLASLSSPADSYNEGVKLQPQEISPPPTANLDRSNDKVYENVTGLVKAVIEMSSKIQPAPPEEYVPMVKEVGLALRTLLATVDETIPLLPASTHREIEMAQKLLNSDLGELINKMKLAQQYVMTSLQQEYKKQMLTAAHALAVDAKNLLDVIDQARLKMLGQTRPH
Chain of Protein-tyrosine kinase 6 (Q13882 whole entry): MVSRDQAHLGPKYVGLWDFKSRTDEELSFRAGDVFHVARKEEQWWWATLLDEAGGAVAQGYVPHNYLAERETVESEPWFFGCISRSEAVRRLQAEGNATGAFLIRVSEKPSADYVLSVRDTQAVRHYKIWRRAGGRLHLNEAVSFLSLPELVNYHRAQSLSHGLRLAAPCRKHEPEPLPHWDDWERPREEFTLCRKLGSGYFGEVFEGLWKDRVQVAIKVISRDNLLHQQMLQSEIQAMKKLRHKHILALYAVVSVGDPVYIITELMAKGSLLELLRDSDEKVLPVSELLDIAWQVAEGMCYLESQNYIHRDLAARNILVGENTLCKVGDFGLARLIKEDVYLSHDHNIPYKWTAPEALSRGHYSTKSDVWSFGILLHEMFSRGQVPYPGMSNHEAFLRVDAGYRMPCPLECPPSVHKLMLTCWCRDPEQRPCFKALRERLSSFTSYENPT
Chain of Tyrosine-protein kinase Fes/Fps (P07332 whole entry): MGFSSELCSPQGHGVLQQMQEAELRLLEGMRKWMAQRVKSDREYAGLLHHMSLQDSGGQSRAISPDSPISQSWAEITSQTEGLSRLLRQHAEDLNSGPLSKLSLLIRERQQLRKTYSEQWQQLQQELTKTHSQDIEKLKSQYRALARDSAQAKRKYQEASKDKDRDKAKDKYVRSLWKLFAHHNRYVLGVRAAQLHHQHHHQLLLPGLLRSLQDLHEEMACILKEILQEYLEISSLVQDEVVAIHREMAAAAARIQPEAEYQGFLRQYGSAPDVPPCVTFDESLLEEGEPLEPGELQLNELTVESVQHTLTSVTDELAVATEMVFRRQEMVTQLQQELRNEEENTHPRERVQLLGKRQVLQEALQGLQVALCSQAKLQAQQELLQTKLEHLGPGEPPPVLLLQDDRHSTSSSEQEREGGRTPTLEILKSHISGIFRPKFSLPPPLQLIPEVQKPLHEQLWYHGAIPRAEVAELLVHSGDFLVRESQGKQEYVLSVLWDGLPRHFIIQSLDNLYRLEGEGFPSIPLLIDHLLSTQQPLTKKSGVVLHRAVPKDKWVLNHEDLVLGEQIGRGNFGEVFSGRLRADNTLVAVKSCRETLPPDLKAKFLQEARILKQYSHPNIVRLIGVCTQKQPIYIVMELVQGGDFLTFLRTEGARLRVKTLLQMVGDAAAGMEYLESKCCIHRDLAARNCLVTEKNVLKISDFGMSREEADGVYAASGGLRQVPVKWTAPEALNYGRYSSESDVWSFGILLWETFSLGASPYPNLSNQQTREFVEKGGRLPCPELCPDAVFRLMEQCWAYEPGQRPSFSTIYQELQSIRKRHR

COc1c(Nc2ncc(Cl)c(N[C@H]3[C@@H](C(N)=O)[C@@H]4C=C[C@H]3C4)n2)ccc2c1CC[C@@H](N1CCOCC1)CC2
clearance [1]: 29 mL/min/kg
Vd [2]: 1.8 L/kg
clearance [3]: 17 mL/min/kg
AUC [4]: 989 ng·h/mL
clearance [5]: 40 mL/min/kg
half-life [6]: 1.2 h
AUC [7]: 615 ng·h/mL
AUC [8]: 21400 ng·h/mL
Tmax [9]: 0.25 h
Tmax [10]: 1.3 h
Cmax [11]: 427 ng/mL
Tmax [12]: 0.8 h
half-life [13]: 3.3 h
AUC [14]: 2130 ng·h/mL
half-life [15]: 1.2 h
Cmax [16]: 2250 ng/mL
Cmax [17]: 3050 ng/mL
AUC(0-t) at 12 h [18]: 10900 ng·h/mL
Activity [19]: Dose-dependent effect
concentration at 2 h [20]: 4040 ng/g
Ratio [21]: 15
concentration at 12 h [22]: 1460 ng/g
IC50 [23]: 73 nM
IC50 [24]: 88 nM
IC50 [25]: 60 nM
IC50 [26]: 13 nM
inhibition [27]: > 90%
inhibition [28]: > 90%
inhibition [29]: > 90%
inhibition [30]: > 90%
inhibition [31]: > 90%
inhibition [32]: > 90%
